From paper PMC9773939 (ACS Omega, 2022)
Read-outs that look alike come from different tables or passages of the source. Marks after values point to notes of the source that are not given here.

What was measured:
[1] = test system: epimastigotes of T. cruzi; test: In vitro anti-T. cruzi evaluation on epimastigotes; format: cell-based, T. cruzi (CL Brener clone); conditions: Trypanosoma cruzi; for IC50: 120 h, read-out: epimastigote, IC50 T. cruzi; for inhibition at 25 µM: read-out: epimastigote, PGI (percentage growth inhibition) T. cruzi, determined at 25 μM
Procedure, shortened: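 Turbidity (A595) was read at day 0 and day 5. PGI was calculated relative to untreated controls, with single-point PGI at 25 μM. IC50 is the concentration […]. At least three experiments.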

[2] = test system: promastigotes of L. infantum; test: In vitro growth inhibition of L. infantum promastigotes; format: cell-based, Leishmania infantum (MHOM MA67I7MAP263); conditions: for IC50 / inhibition at 25 µM: Leishmania infantum; for IC50 / promastigote, IC50 L. infantum: 72 h; for IC50: read-out: promastigote, IC50 L. infantum; for inhibition at 25 µM: read-out: promastigote, PGI (percentage growth inhibition) L. infantum; for promastigote, IC50 L. infantum: promastigotes, MTT
Procedure, shortened: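 L. infantum MHOM MA67I7MAP263 promastigotes at 2 × 10^6 parasites/mL were exposed to 0.5–25 μM test compound for 72 h at 25 °C. Dilutions came from a 3000 μM DMSO stock, with final DMSO ≤1%. MTT (0.4 mg/mL) was added for 4 h at 37 °C, formazan was dissolved in DMSO and read at 570 nm. Inhibition was calculated against untreated controls. At least three experiments, mean ± SD.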

[3] = test system: promastigotes of L. braziliensis; test: In vitro growth inhibition of L. braziliensis promastigotes; format: cell-based, Leishmania (V) braziliensis (MHOM/BR/75/M2903); conditions: for IC50: read-out: promastigote, IC50 L. braziliensis; for inhibition at 25 µM: read-out: promastigote, PGI (percentage growth inhibition) L. braziliensis
[4] = Solubility, qualitative remarks; format: physicochemical; conditions: qualitative remark
[5] = test system: Salmonella typhimurium TA 98 strain; test: Mutagenicity Ames test; format: cell-based; conditions: dose 20.0 μg/plate
peritoneal macrophages = test: Cytotoxicity on primary peritoneal macrophages; format: cell-based, mouse; conditions: read-out: peritoneal macrophage, CC50; 48 h, MTT
Procedure, shortened: (§1)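 Peritoneal or J774.1A macrophages were grown in DMEM with 10% heat-inactivated FBS, L-glutamine and penicillin/streptomycin. Cells were seeded at 5 × 10^4 cells/well for 24 h at 37 °C, 5% CO2, then given test compound at 10–100 μM (from 25,000 μM DMSO stock) for 48 h. MTT (0.4 mg/mL, 4 h, 37 °C) was dissolved in DMSO and read at 570 nm. Cytotoxicity was expressed relative to negative controls. At least three experiments.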

[6] = test system: amastigotes of L. braziliensis; test: Ex vivo antiamastigote activity of L. braziliensis; format: cell-based, L. braziliensis (MHOM/BZ/82/M2903); conditions: for S.I.Leishmania (selectivity index): CC50 (peritoneal macrophage) / IC50 (amastigotes of L. braziliensis)
Procedure, shortened: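 L. braziliensis MHOM/BZ/82/M2903 amastigotes were taken from footpad lesions of infected BALB/c mice. Macrophages were removed by brief centrifugation (3000 rpm, 2–3 min). Amastigotes were kept at 37 °C, pH 5.5, in supplemented M199 with 10% FCS. At 2 × 10^6/mL they were exposed to 1.0–50.0 μM test compound (controls 1% DMSO). At 48 h parasites were counted in a Neubauer chamber against untreated controls. S.I. = peritoneal macrophage CC50 / amastigote IC50.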

[7] = test system: promastigotes of L. infantum; format: cell-based; conditions: presence vs absence of D,L-folic acid
Procedure, shortened: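 L. infantum promastigotes were treated with test compound with or without D,L-folic acid, following the promastigote MTT viability protocol (72 h, 25 °C, formazan read at 570 nm). IC50 was determined in each condition and compared.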

[8] = Cytotoxicity on J774.1A macrophages; format: cell-based; conditions: mouse, J774.1A macrophages, J774.1A macrophage, CC50, 48 h, MTT
Procedure, shortened: as §1

[9] = Cytotoxicity on primary peritoneal macrophages; format: cell-based, mouse; conditions: mouse, primary peritoneal macrophages, peritoneal macrophage, CC50, 48 h, MTT
Procedure, shortened: as §1

[10] = test system: epimastigotes of T. cruzi; test: Antifolate activity: IC50 on T. cruzi epimastigotes with and without folic acid; format: cell-based; conditions: presence vs absence of D,L-folic acid
Procedure, shortened: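 T. cruzi epimastigotes were treated with test compound with or without D,L-folic acid, following the epimastigote turbidimetric viability protocol (120 h, 25 °C, A595). IC50 was determined in each condition and compared.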

J774.1A macrophages = conditions: read-out: J774.1A macrophage, CC50; cited from earlier work
[11] = test system: epimastigotes of T. cruzi; conditions: cited from earlier work

Structure (SMILES) | IC50 [1] [µM] | IC50 [2] [µM] | IC50 ([3]; Leishmania braziliensis) [µM] | inhibition at 25 µM ([3]; Leishmania braziliensis) [%] | inhibition at 25 µM [1] [%] | also measured
N/N=c1\[nH]c(-c2cccc(Br)c2)nc2ccccc12 [3g, (Z)-1-(2-(3-bromophenyl)quinazolin-4(3H)-ylidene)hydrazine] | > 25 | 21.1 ± 1.21 | > 25 | 27.3 | – | –
COc1cccc(-c2nc3ccccc3/c(=N/N)[nH]2)c1 [3h, (Z)-1-(2-(3-Methoxyphenyl)quinazolin-4(3H)-ylidene)hydrazine] | > 25 | > 25 | 12.2 ± 0.76 | – | 10.1 | inhibition at 25 µM [2]: 47.2%; promastigote, IC50 L. infantum [2]: inactive
COc1ccccc1-c1nc2ccccc2/c(=N/N)[nH]1 [3i, (Z)-1-(2-(2-Methoxyphenyl)quinazolin-4(3H)-ylidene)hydrazine] | > 25 | > 25 | > 25 | 49.2 | 11.9 | solubility [4]: poor solubilities; inhibition at 25 µM [2]: 28.3%; promastigote, IC50 L. infantum [2]: did not show activity; promastigote, IC50 L. braziliensis ([3]; promastigotes): did not show activity
N/N=c1\[nH]c(-c2ccco2)nc2ccccc12 [3k] | > 25 | 14 ± 0.91 | > 25 | 46.6 | 8.56 | –
Nc1ccc([N+](=O)[O-])cc1N [NPD, 4-nitro-o-phenylenediamine, reference compound] | – | – | – | – | – | revertants number [5]: 394.0 ± 10
CNC[C@H](O)[C@@H](O)[C@H](O)[C@H](O)CO.[O]=[Sb](=[O])[OH] [glucantime, reference compound] | – | – | – | – | – | CC50 (peritoneal macrophages): 138 ± 10.1 µM; S.I.Leishmania (selectivity index) [6]: 11.3; IC50 ([3]; promastigotes): 32 ± 1.78 µM
CCCCCCCCCCCCCCCCOP(=O)([O-])OCC[N+](C)(C)C [miltefosine, reference compound] | – | 10.6 ± 0.46 | 8.78 ± 0.41 | – | – | change of IC50 on addition of folic acid (FA) [7]: not affected; CC50 at 48 h [8]: 72.3 ± 3.45 µM; CC50 at 48 h [9]: 67.8 ± 3.11 µM; S.I.Leishmania (selectivity index) [6]: 3.2; IC50 ([6]; Leishmania braziliensis, 48 h, read-out: amastigote, IC50 L. braziliensis): 21.2 ± 1.13 µM
CC1CS(=O)(=O)CCN1/N=C/c1ccc([N+](=O)[O-])o1 (stereo not drawn) [nifurtimox] | – | – | – | – | – | change of IC50 on addition of folic acid (FA) [10]: not affected; CC50 (J774.1A macrophages): 280 ± 4 µM; S.I.T.cruzi (selectivity index) ([11]; CC50 (J774.1A) / IC50 of epimastigotes (T. cruzi)): 36 ^c; IC50 ([11]; read-out: epimastigote, IC50 T. cruzi, anti-Chagasic reference): 7.7 ± 0.5 µM
